Blank lines part the entries; values can stand above or below the compound they belong to.
Assays:
[1] = target: Sodium channel protein type 8 subunit alpha (Homo sapiens, UniProt Q9UQD0); assay: Inhibition of human Nav1.6 alpha expressed in HEK293 cells incubated for 5 mins with 6 consecutive train pulses to -10 mV at 0.1 Hz and holding potential of -65 mV by Qube-automated patch clamp assay; format: ADME, cell-based
[2] = target: Sodium channel protein type 9 subunit alpha (Homo sapiens, UniProt Q15858); assay: Inhibition of human Nav1.7 alpha expressed in HEK293 cells incubated for 5 mins with 6 consecutive train pulses to -10 mV at 0.1 Hz and holding potential of -65 mV by Qube-automated patch clamp assay; format: cell-based
Mus musculus [3] = species on record: Mus musculus; assay: Analgesic activity in mouse models of formalin-induced nociception assessed as reduction in paw pain; format: functional
Cytochrome P450 3A4 = Cytochrome P450 3A4 (Homo sapiens, UniProt P08684); assay: Inhibition of CYP3A4 (unknown origin); format: ADME
[4] = Drug concentration in plasma of formalin-induced C57BL/6 mouse model of formalin-induced pain at 30 mg/kg, po pretreated with compound for 15 mins followed by formalin challenge and measured after […]; format: ADME, organism-based
[5] = Intrinsic clearance in rat at 0.05 mg/kg, iv administered as cassette dose or 2 mg/kg, iv administered as single dose; details: in vivo
[6] = Half life in rhesus monkey; format: ADME, Macaca mulatta; details: in vivo
[7] = Oral bioavailability in rat; format: ADME, organism-based; details: in vivo
[8] = Selectivity ratio of IC50 for human Nav 1.5 expressed in HEK293 cells to IC50 for human Nav 1.7 alpha expressed in HEK293 cells
P-glycoprotein [9] = assay: Substrate activity at human p-glycoprotein assessed as efflux ratio of permeability across basal to apical membrane over apical to basal membrane; format: ADME; details: not told
Mus musculus [10] = assay: Reversal of formalin-induced nociception in po dosed C57BL/6 mouse pretreated with compound for 15 mins followed by formalin challenge and measured after 20 to 35 mins; format: functional; details: time min <=75
How it was run: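 C57BL/6 mice given compound orally at three dose levels or vehicle (10% Tween 80, 5 mL/kg) 15 min before formalin injection; nociceptive behaviors scored in phase 1 and phase 2; N = 8/group; within-subject ANOVA and 1-sample t test versus vehicle.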

[11] = Dissociation constant, pKa of the amine compound; format: physicochemical
[12] = Protein binding in mouse plasma; format: ADME, cell-free; details: read-out: PPB (converted)
Mus musculus [13] = assay: Analgesic activity against formalin-induced nociception in po dosed C57BL/6J mouse pretreated with compound for 15 mins followed by formalin challenge and measured after […]; format: functional, organism-based
Nav1.5 = Nav1.5 (Homo sapiens, UniProt Q14524); assay: Inhibition of human Nav1.5 alpha expressed in HEK293 cells expressed in HEK293 cells incubated for 5 mins with 6 consecutive train pulses to -10 mV at 0.1 Hz and holding potential of -65 mV by Qube-automated patch clamp assay; format: ADME, cell-based; details: HEK293 cells expressing human Nav1.5 alpha
[14] = Selectivity ratio of IC50 for human Nav 1.6 alpha expressed in HEK293 cells to IC50 for human Nav 1.7 alpha expressed in HEK293 cells
[15] = Kinetic solubility of compound at pH 7 by HPLC analysis; format: physicochemical; details: buffer, read-out: Kinetic_solubility
[16] = Kinetic solubility of compound at pH 2 by HPLC analysis; format: physicochemical; details: buffer, read-out: Kinetic_solubility
[17] = Volume of distribution at steady state in rhesus monkey; format: ADME, Macaca mulatta; details: in vivo, read-out: Vdss
Cytochrome P450 2C9 = Cytochrome P450 2C9 (Homo sapiens, UniProt P11712); assay: Inhibition of CYP2C9 (unknown origin); format: ADME
[18] = Clearance in rhesus monkey; format: ADME, Macaca mulatta; details: in vivo
[19] = Drug concentration in plasma of formalin-induced C57BL/6 mouse model of formalin-induced pain at 100 mg/kg, po pretreated with compound for 15 mins followed by formalin challenge and measured after […]; format: ADME, organism-based
PXR = target: T1, PXR (Homo sapiens, UniProt O75469); assay: Activation of PXR (unknown origin) relative to control; format: ADME
T1 sequence (O75469 whole entry): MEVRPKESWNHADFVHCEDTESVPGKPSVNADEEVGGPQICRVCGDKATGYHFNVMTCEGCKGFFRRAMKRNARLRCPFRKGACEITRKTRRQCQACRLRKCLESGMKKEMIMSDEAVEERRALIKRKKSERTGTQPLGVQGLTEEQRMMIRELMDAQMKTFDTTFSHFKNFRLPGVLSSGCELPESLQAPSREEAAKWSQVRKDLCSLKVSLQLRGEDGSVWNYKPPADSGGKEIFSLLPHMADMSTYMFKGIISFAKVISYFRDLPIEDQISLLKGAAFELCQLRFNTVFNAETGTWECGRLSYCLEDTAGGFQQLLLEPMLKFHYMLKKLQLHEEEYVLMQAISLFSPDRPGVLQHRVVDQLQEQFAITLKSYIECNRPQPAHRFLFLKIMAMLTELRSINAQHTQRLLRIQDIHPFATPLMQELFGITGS

[20] = Volume of distribution at steady state in rat; format: ADME; details: in vivo, read-out: Vdss
[21] = Volume of distribution at steady state in dog; format: ADME, Canis lupus familiaris; details: in vivo, read-out: Vdss
[22] = Oral bioavailability in dog; format: ADME, organism-based, Canis lupus familiaris; details: in vivo
[23] = Half life in rat; format: ADME; details: in vivo
P-glycoprotein [24] = assay: Substrate activity at rat p-glycoprotein assessed as efflux ratio of permeability across basal to apical membrane over apical to basal membrane; format: ADME; details: not told
[25] = Unbound plasma concentration in rhesus monkey at 19.2 mg/kg; format: ADME, organism-based, Macaca mulatta; details: in vivo
How it was run: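 Anesthetized rhesus monkeys, n = 4, imaged by olfactory-bulb fMRI over 2 h; IV infusion in 30% Captisol (~8 mL/animal) started at 1 h and continued for 1 h; unbound plasma concentration determined alongside olfactory inhibition.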

[26] = target: T2, Nuclear receptor subfamily 1 group I member 2 (Homo sapiens, UniProt O75469); assay: Activation of PXR (unknown origin); format: ADME
T2 sequence (O75469 whole entry): T1 sequence (O75469 whole entry)

[27] = Drug concentration in mouse brain at 100 mg/kg, po measured after 1.25 hrs; format: ADME, organism-based; details: read-out: Ct
[28] = Oral bioavailability in rhesus monkey; format: ADME, organism-based, Macaca mulatta; details: in vivo
[29] = Intrinsic Clearance in dog; format: ADME, Canis lupus familiaris
[30] = Inhibition of rhesus monkey Nav1.7 alpha expressed in HEK293 cells; format: cell-based, Macaca mulatta
[31] = Protein binding in human plasma; format: ADME, cell-free; details: read-out: PPB (converted)
[32] = Dissociation constant, pKa of the sulfonamide compound; format: physicochemical
[33] = Distribution coefficient, log D of the compound by MSD HPLC analysis; format: physicochemical; details: octanol/water
[34] = Half life in dog; format: ADME, Canis lupus familiaris; details: in vivo
[35] = Drug concentration in mouse CSF at 100 mg/kg, po measured after 1.25 hrs; format: ADME, organism-based, Cerebrospinal fluid; details: read-out: Ct
[36] = Apparent permeability in MDCK cells by Monolayer assay; format: ADME, cell-based, Canis lupus familiaris; details: dog
[37] = Drug concentration in mouse plasma at 100 mg/kg, po measured after 1.25 hrs; format: ADME, organism-based
Cytochrome P450 2D6 = Cytochrome P450 2D6 (Homo sapiens, UniProt P10635); assay: Inhibition of […] (unknown origin); format: ADME
[38] = Intrinsic Clearance in rhesus monkey; format: ADME, Macaca mulatta
[39] = Clearance in dog; format: ADME, Canis lupus familiaris; details: in vivo
[40] = Drug concentration in plasma of formalin-induced C57BL/6 mouse model of formalin-induced pain at 300 mg/kg, po pretreated with compound for 15 mins followed by formalin challenge and measured after […]; format: ADME, organism-based
[41] = Protein binding in rhesus monkey plasma; format: ADME, cell-free, Macaca mulatta; details: read-out: PPB (converted)
[42] = Clearance in rat; format: ADME; details: in vivo

Chain of Sodium channel protein type 9 subunit alpha (Q15858 whole entry): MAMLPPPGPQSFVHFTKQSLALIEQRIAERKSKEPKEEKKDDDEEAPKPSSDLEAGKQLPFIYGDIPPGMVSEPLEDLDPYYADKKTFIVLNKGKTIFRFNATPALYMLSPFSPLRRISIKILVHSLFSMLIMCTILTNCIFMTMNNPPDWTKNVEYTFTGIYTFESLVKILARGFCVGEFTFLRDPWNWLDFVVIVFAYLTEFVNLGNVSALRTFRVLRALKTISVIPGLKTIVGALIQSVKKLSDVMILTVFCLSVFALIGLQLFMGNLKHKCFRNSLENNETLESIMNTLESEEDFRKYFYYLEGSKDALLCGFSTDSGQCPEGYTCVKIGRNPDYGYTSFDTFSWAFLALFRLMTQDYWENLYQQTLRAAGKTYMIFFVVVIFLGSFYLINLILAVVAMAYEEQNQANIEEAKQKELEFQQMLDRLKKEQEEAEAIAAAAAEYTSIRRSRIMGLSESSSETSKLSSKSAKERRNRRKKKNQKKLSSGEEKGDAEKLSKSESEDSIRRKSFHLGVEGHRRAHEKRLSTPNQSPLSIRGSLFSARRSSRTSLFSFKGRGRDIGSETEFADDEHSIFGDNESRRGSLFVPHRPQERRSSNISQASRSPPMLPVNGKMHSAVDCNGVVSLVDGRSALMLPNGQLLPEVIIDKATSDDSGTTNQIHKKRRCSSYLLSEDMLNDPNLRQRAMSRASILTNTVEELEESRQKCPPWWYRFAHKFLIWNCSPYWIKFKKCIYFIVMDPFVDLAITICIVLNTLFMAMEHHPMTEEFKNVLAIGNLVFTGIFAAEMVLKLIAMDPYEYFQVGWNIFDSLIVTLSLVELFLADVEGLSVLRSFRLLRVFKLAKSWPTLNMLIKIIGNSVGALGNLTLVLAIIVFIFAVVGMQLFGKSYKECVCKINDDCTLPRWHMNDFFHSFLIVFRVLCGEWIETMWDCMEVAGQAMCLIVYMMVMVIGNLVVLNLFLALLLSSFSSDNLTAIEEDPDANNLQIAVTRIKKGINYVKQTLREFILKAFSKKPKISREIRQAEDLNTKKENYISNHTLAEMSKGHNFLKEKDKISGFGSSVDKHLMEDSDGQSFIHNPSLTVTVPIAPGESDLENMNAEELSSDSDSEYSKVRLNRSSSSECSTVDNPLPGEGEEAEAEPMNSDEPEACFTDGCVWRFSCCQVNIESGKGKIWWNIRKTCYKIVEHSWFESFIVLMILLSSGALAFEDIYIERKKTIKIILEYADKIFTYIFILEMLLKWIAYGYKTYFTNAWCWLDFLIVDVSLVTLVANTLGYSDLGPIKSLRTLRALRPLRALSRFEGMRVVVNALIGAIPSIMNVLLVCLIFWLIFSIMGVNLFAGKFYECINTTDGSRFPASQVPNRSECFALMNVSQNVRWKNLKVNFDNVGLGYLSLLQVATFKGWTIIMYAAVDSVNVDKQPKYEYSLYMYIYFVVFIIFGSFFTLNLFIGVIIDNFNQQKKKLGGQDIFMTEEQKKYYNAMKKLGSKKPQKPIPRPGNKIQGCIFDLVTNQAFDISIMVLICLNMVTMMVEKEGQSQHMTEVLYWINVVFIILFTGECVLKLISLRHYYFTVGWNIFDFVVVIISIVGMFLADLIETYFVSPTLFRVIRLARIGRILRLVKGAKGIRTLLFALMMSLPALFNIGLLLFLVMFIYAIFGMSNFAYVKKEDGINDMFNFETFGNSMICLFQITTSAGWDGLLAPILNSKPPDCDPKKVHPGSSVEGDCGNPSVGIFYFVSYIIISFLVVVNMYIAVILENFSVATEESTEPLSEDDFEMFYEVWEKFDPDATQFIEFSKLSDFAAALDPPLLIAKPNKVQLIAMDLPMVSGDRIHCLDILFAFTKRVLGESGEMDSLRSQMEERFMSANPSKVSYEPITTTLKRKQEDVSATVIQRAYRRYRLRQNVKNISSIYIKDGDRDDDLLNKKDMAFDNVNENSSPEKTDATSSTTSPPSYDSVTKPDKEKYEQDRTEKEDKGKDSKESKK
Chain of Sodium channel protein type 8 subunit alpha (Q9UQD0 whole entry): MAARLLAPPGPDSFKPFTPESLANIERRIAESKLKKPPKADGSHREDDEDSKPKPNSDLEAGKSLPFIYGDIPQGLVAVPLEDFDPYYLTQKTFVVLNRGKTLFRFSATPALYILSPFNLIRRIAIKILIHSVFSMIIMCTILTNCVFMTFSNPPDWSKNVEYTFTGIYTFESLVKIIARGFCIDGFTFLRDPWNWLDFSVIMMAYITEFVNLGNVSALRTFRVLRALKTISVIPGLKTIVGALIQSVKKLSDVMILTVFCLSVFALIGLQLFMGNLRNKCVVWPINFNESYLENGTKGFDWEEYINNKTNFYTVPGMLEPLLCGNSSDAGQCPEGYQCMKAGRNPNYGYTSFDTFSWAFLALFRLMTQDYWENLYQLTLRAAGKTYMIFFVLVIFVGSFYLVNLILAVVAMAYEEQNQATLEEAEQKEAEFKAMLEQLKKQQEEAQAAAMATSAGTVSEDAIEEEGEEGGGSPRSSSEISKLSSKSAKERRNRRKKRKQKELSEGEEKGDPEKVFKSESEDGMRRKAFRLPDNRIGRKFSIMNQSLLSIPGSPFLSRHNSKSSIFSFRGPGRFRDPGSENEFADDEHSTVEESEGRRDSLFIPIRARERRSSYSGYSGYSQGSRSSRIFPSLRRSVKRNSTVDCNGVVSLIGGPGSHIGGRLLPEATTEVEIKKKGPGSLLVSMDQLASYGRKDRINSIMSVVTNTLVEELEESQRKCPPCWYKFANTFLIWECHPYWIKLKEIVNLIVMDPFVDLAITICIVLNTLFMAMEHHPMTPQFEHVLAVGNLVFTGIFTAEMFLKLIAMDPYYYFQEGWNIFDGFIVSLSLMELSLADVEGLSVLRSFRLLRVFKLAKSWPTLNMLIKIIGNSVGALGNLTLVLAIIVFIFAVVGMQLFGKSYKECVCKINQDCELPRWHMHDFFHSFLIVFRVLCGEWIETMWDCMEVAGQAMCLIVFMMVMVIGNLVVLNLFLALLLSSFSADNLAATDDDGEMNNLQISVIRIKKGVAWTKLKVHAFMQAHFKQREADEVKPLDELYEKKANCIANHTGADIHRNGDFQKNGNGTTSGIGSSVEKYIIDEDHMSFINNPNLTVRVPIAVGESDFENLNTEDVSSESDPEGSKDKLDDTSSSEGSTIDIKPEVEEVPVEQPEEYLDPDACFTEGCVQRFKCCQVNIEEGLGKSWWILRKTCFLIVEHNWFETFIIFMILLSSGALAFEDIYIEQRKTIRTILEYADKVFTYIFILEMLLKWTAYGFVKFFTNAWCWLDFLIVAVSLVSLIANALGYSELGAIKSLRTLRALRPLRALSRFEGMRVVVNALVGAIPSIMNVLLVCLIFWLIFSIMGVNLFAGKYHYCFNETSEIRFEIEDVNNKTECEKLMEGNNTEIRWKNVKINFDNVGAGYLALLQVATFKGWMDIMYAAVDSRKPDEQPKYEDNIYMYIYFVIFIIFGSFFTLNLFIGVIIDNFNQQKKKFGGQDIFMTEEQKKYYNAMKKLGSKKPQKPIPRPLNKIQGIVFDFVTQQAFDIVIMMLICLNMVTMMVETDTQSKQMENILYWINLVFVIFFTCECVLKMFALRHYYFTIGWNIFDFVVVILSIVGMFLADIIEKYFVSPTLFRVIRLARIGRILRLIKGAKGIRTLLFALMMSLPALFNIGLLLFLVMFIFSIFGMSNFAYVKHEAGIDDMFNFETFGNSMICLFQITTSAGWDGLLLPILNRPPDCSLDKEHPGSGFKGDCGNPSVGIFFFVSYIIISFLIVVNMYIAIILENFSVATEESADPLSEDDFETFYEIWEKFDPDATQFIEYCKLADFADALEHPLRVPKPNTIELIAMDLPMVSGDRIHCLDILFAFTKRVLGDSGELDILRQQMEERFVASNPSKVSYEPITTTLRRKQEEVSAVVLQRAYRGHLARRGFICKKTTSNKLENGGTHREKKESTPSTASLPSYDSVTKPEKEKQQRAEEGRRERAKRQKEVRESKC
Chain of Cytochrome P450 2C9 (P11712 whole entry): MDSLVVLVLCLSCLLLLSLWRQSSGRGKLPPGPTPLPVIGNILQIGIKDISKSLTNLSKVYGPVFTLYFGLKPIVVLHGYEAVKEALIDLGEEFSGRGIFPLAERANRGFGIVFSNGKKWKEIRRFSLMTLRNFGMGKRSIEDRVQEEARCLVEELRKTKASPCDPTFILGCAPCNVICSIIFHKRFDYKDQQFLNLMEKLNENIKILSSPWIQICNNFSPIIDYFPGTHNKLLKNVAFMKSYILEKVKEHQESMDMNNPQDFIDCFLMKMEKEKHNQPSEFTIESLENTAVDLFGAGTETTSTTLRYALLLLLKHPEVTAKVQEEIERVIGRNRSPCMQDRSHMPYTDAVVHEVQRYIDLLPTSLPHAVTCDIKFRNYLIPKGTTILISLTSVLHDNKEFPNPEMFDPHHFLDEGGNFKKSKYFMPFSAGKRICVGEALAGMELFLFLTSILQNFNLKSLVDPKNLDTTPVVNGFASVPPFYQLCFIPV
Chain of Cytochrome P450 3A4 (P08684 whole entry): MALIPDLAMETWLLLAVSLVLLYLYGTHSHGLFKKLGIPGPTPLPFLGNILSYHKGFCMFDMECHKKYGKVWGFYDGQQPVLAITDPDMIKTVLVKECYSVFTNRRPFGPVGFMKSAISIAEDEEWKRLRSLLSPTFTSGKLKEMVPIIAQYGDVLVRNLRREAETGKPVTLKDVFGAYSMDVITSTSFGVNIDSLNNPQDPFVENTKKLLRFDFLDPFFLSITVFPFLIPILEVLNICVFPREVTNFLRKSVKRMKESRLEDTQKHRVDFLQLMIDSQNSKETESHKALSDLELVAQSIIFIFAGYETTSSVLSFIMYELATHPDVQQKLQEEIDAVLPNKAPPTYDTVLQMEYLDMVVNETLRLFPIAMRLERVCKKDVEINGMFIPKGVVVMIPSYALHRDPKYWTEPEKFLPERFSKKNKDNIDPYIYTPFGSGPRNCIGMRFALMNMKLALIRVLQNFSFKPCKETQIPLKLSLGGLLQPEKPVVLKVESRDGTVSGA

IC50 [1]: > 34000 nM
IC50 [2]: 1090 nM
SMILES: CN[C@H](CNc1cc(F)c(S(=O)(=O)Nc2ncns2)cc1Cl)Cc1ccccc1

IC90 (Mus musculus [3]): 220 nM
IC50 (Cytochrome P450 3A4): > 50000 nM
concentration at 1.75 h [4]: 3.27 µM
CL [5]: 1670 mL/min/kg
IC50 [1]: 18700 nM
half-life [6]: 1.3 h
bioavailability [7]: 100%
efflux ratio (P-glycoprotein [9]): 4.9
EC90 (Mus musculus [10]): 360 nM
pKa [11]: 9
fraction unbound [12]: 0.06
IC50 (Mus musculus [13]; Mus musculus, C57BL/6J): 4080 nM
IC90 (Mus musculus [13]; time 1.75 hrs): 6040 nM
solubility kinetic [15]: 148 µM
solubility kinetic [16]: 170 µM
Vd [17]: 0.3 L/kg
IC50 (Cytochrome P450 2C9): 28000 nM
clearance [18]: 11 mL/min/kg
concentration at 1.75 h [19]: 6.64 µM
Emax (PXR): 80%
Vd [20]: 2.1 L/kg
Vd [21]: 0.8 L/kg
bioavailability [22]: 25%
half-life [23]: 2.5 h
efflux ratio (P-glycoprotein [24]): > 14
Cp(f) [25]: 1.5 µM
EC50 [26]: 10000 nM
concentration at 1.25 h [27]: 0.1 µM
bioavailability [28]: 2%
CLint scaled [29]: 200 mL/min/kg
IC50 [30]: 310 nM
fraction unbound [31]: 0.02
pKa [32]: 5.4
logD [33]: 1.7
half-life [34]: 6 h
concentration at 1.25 h [35]: 0.005 µM
Papp [36]: 8 ×10⁻⁶ cm/s
concentration at 1.25 h [37]: 4.9 µM
IC50 (Cytochrome P450 2D6): 20000 nM
CLint scaled [38]: 610 mL/min/kg
clearance [39]: 4.5 mL/min/kg
IC50 [2]: 300 nM
concentration at 1.75 h [40]: 8.86 µM
fraction unbound [41]: 0.02
clearance [42]: 29 mL/min/kg
SMILES: CN[C@H](CNc1cc(F)c(S(=O)(=O)Nc2ncc(F)s2)cc1Cl)CC(C)(C)C.Cl
Ratio IC50 [8]: >390
IC90 at 5 min (Nav1.5): 3600 nM
Ratio IC50 [14]: 60

CL [5]: 4820 mL/min/kg
IC50 [1]: > 34000 nM
Papp [36]: 10 ×10⁻⁶ cm/s
IC50 [2]: 240 nM
SMILES: CN[C@H](CNc1cc(F)c(S(=O)(=O)Nc2nccs2)cc1Cl)Cc1ccccc1

SMILES: CN[C@H](CNc1cc(F)c(S(=O)(=O)Nc2ncc(F)s2)cc1Cl)CC12CC(C1)C2
CL [5]: 2300 mL/min/kg
IC50 [1]: > 34000 nM
Papp [36]: 10 ×10⁻⁶ cm/s
IC50 [2]: 120 nM

IC50 [1]: > 34000 nM
IC50 [2]: 850 nM
SMILES: CN(C)[C@H](CNc1cc(F)c(S(=O)(=O)Nc2nccs2)cc1Cl)Cc1ccccc1

CL [5]: 380 mL/min/kg
IC50 [1]: > 34000 nM
Papp [36]: 3 ×10⁻⁶ cm/s
IC50 [2]: 5540 nM
SMILES: CN[C@H](CNc1cc(F)c(S(=O)(=O)Nc2ncc(F)s2)cc1Cl)CC1CC1

CL [5]: 830 mL/min/kg
IC50 [1]: > 34000 nM
Papp [36]: 7 ×10⁻⁶ cm/s
IC50 [2]: 720 nM
SMILES: CN[C@H](CNc1cc(F)c(S(=O)(=O)Nc2ncc(F)s2)cc1Cl)CC1(C)CC1

CL [5]: 8090 mL/min/kg
IC50 [1]: > 34000 nM
Papp [36]: 5 ×10⁻⁶ cm/s
IC50 [2]: 1780 nM
SMILES: CN[C@H](CNc1cc(F)c(S(=O)(=O)Nc2ncc(F)s2)cc1Cl)CC1CCC1

CL [5]: 3020 mL/min/kg
IC50 [1]: > 34000 nM
Papp [36]: 8 ×10⁻⁶ cm/s
IC50 [2]: 400 nM
SMILES: CN[C@H](CNc1cc(F)c(S(=O)(=O)Nc2ncc(F)s2)cc1Cl)Cc1ccccc1

SMILES: CN[C@H](CNc1cc(F)c(S(=O)(=O)Nc2ncc(F)s2)cc1Cl)C[Si](C)(C)C
CL [5]: 500 mL/min/kg
IC50 [1]: 3130 nM
IC50 [2]: 44 nM

CL [5]: 5830 mL/min/kg
IC50 [1]: 420 nM
Papp [36]: 13 ×10⁻⁶ cm/s
IC50 [2]: 25 nM
SMILES: O=S(=O)(Nc1nccs1)c1cc(Cl)c(NCC2(Cc3ccccc3)CCCN2)cc1F (configuration not stated)

SMILES: N[C@H](CNc1cc(F)c(S(=O)(=O)Nc2nccs2)cc1Cl)Cc1ccccc1
IC50 [1]: > 34000 nM
IC50 [2]: > 34000 nM

IC50 [1]: 2080 nM
IC50 [2]: 2970 nM
SMILES: CC1(CNc2cc(F)c(S(=O)(=O)Nc3nccs3)cc2Cl)CCCN1 (stereo in doubt; 4)

IC50 [1]: 860 nM
IC50 [2]: 900 nM
SMILES: CC1(CNc2cc(F)c(S(=O)(=O)Nc3nccs3)cc2Cl)CCCN1 (stereo in doubt; 5)

SMILES: O=S(=O)(Nc1nccs1)c1cc(Cl)c(NCC2CCCN2)cc1F (stereo in doubt; 6)
IC50 [1]: > 34000 nM
IC50 [2]: > 34000 nM

SMILES: O=S(=O)(Nc1nccs1)c1cc(Cl)c(NCC2CCCN2)cc1F (stereo in doubt; 7)
IC50 ([1]; hek293): > 34000 nM
IC50 ([2]; hek293): > 34000 nM

IC50 [1]: > 34000 nM
IC50 [2]: > 34000 nM
SMILES: CNC(C)(CNc1cc(F)c(S(=O)(=O)Nc2nccs2)cc1Cl)Cc1ccccc1 (stereo in doubt; 9)

IC50 ([1]; hek293): > 34000 nM
IC50 [2]: 1140 nM
SMILES: CNC(C)(CNc1cc(F)c(S(=O)(=O)Nc2nccs2)cc1Cl)Cc1ccccc1 (stereo in doubt; 10)

From ChEMBL document CHEMBL4706775, “Discovery of Arylsulfonamide Na1.7 Inhibitors: IVIVC, MPO Methods, and Optimization of Selectivity Profile” (ACS Med Chem Lett, 2021)
